The values that follow come from article PMC3677025 (Pharmacological research : the official journal of the …, 2012).

Where “and” joins values, the source holds several entries; their conditions need not be identical. Equal entries are not always repeated. Where two headings read alike, the source gives them in different places.

For test [1], the target named is EphA4 (Mus musculus, UniProt Q03137). The experiment in a line: ELISA, ephrin-A5 AP binding to immobilized EphA4 Fc. Summed up:
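Mouse EphA4 Fc was captured at 1 μg/ml on protein A wells. Ephrin-A5 AP (~0.01 nM for IC50) from HEK293 supernatant was added with test compound for 2 h in TBST and read with p-nitrophenylphosphate, minus Fc-only background. For reversibility, compound was incubated 2 h, washed 30 min, then ephrin-A5 AP added for 1 h. For mode of inhibition, ephrin-A5 AP was titrated per compound concentration and fitted one-site; Ki came from KD/Bmax versus inhibitor regression.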
A general note: In an ELISA, binding on a coated surface is turned into a signal by an enzyme label.

For test [2], the target named is EphA2 (Mus musculus, UniProt Q03145). Description: ELISA, ephrin-A5 AP binding to immobilized EphA2 Fc. As to conditions: read-out: IC50 ± SE EphA2 ephrin-A5.
Test [3] addresses EphA3. The experiment in a line: ELISA, ephrin-A5 AP binding to immobilized EphA3 Fc. As to conditions: read-out: IC50, inhibition of ephrin binding to EphA3. Summed up:
(§1)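 Eph receptor Fc fusions were immobilized at 1 μg/ml in TBST on protein A-coated wells. Diluted ephrin AP fusion supernatant from transiently transfected HEK293 cells was added for 2 h with or without test compound; for IC50 it was at approximately 0.01 nM. Bound AP was read with p-nitrophenylphosphate, minus Fc-only background. IC50 came from a variable-slope log(inhibitor)–response fit, bottom constrained to 0.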

Test [4] addresses EphB6. Description: ELISA, ephrin-B2 AP binding to immobilized EphB6 Fc. The settings on record: read-out: IC50, inhibition of ephrin binding to EphB6. Summed up: as §1
In test [5] the test system is EphB1. Description: ELISA, ephrin-B2 AP binding to immobilized EphB1 Fc. As to conditions: concentrations up to 200 μM. The method in brief:
as §1

In test [6] the test system is EphA4 ephrin-binding domain mutants. The experiment in a line: Wild-type and mutant EphA4 AP binding to immobilized ephrin-A5 Fc. Set-up: species or system human. The settings on record: EphA4 AP mutants vs wild-type. The method in brief: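 Wild-type and point-mutant human EphA4 ephrin-binding domains fused to alkaline phosphatase were added at 0.01 nM final to wells precoated with protein A and ephrin-A5 Fc, with or without test compound. Bound AP was read with p-nitrophenylphosphate. IC50 values from 2–3 separate experiments were compared with wild-type by one-way ANOVA and Dunnett's post-hoc test.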

In test [7] the target is EphA2 (Homo sapiens, UniProt P29317). Description: Ephrin-A1 Fc-induced EphA2 tyrosine phosphorylation in PC3 cells. Format: cell-based. As to conditions: read-out: IC50, EphA2 tyrosine phosphorylation, 0.25 μg/mL ephrin-A1 Fc, ELISA. The method in brief:
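PC3 cells were serum-starved 1 h, given test compound (final DMSO ≤0.4%) for 15 min, then ephrin-A1 Fc for 20 min with compound still present. Lysis was in modified RIPA with NaF and pervanadate. Lysates were split for phospho and total EphA2 ELISA: anti-EphA2 extracellular capture, anti-phosphotyrosine or anti-cytoplasmic EphA2 detection, ABTS read at A405. IC50 was fitted to values normalized to ephrin-only cells.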

Test [8] relates to EphB2. The experiment in a line: Ephrin-B2 Fc-induced EphB2 tyrosine phosphorylation in COS cells. Format: cell-based. As to conditions: relative to concentrations inhibiting other Eph receptors. Summed up:
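Cells were serum-starved 1–2 h and pretreated 15 min with test compound (DMSO ≤0.4% final). They were then stimulated 20 min with compound present: COS cells with 0.8 μg/mL ephrin-B2 Fc, and B16 melanoma cells with 1.5 μg/mL anti-Fc-preclustered ephrin-B2 Fc, or Fc control. Lysates were made in modified RIPA. EphB2 (COS; 7 μg antibody) or EphB4 (B16; 20 μg antibody) was immunoprecipitated, probed for phosphotyrosine, then reprobed for the receptor.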

Test [9] deals with T1, EphB4 (Homo sapiens, UniProt P54760).
T1 sequence (P54760 16-987): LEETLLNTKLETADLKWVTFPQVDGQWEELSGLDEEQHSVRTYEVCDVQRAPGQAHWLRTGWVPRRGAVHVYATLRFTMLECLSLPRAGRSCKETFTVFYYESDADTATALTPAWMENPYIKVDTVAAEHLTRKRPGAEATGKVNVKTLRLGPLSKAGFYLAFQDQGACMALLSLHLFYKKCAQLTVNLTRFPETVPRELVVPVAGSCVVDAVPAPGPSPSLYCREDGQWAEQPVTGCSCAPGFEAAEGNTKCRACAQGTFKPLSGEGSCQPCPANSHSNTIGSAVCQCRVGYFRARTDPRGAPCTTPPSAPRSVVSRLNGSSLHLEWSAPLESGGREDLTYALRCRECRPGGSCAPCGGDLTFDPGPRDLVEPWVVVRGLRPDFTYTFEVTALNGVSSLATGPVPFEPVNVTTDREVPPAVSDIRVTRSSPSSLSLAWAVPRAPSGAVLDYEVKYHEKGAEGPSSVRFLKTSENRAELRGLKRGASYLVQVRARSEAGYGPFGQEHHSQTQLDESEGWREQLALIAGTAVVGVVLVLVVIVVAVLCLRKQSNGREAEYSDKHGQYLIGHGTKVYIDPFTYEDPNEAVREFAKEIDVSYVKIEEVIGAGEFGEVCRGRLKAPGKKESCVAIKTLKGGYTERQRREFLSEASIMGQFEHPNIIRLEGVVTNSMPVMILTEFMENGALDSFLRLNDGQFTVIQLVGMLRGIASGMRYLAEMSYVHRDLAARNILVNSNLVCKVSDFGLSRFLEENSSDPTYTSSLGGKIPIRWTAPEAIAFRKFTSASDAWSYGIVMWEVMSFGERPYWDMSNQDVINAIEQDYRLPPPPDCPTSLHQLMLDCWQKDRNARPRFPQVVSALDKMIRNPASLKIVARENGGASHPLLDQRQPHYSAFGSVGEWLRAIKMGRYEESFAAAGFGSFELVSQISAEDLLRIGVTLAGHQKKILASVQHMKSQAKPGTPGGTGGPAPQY
Description: Ephrin-B2 Fc-induced EphB4 phosphorylation in HUVECs. Format: cell-based. The settings on record: at 50 μM. Summed up: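 HUVECs were serum-starved 1–2 h and preincubated 15 min with 50 μM test compound (DMSO ≤0.4% final). They were then stimulated 20 min with 0.25 μg/mL ephrin-A1 Fc plus 1.5 μg/mL ephrin-B2 Fc (preclustered with 3-fold anti-Fc), or Fc, with compound present. Lysates were made in modified RIPA with NaF and pervanadate. EphA2 (1 μg antibody) and EphB4 (20 μg antibody) immunoprecipitates were immunoblotted for phosphotyrosine; lysates were probed for receptors and β-actin.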

The test system of test [10] is HUVECs. The experiment in a line: Capillary-like tube formation assay, HUVECs on Matrigel. Format: cell-based, human. The settings on record: 18 hours. Summed up:
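HUVECs (2.3 × 10⁴) were seeded on Matrigel-precoated wells in complete HUVEC medium containing test compound or DMSO control and grown for 18 h. Polygons were counted from phase-contrast images, 2–4 pictures from each of 3–6 wells. Counts were compared with DMSO-only wells by one-way ANOVA with Dunnett's post-hoc test.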

EphA4, sequence (Q03137 20-547 limits assumed): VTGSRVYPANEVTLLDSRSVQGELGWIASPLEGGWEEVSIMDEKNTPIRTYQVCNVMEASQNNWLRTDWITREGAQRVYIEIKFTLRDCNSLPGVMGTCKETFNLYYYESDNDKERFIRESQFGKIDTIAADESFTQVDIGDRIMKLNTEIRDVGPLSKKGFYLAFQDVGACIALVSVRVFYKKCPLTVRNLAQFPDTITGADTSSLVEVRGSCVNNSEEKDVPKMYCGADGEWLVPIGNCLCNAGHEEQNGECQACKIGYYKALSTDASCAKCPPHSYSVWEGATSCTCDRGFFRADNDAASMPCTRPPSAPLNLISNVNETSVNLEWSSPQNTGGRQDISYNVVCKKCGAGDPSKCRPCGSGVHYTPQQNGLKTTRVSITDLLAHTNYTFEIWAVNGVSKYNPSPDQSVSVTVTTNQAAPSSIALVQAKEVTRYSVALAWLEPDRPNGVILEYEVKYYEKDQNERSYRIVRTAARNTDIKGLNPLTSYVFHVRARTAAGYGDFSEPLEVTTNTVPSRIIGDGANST
EphA2 (Homo sapiens, UniProt P29317), sequence (P29317 24-976): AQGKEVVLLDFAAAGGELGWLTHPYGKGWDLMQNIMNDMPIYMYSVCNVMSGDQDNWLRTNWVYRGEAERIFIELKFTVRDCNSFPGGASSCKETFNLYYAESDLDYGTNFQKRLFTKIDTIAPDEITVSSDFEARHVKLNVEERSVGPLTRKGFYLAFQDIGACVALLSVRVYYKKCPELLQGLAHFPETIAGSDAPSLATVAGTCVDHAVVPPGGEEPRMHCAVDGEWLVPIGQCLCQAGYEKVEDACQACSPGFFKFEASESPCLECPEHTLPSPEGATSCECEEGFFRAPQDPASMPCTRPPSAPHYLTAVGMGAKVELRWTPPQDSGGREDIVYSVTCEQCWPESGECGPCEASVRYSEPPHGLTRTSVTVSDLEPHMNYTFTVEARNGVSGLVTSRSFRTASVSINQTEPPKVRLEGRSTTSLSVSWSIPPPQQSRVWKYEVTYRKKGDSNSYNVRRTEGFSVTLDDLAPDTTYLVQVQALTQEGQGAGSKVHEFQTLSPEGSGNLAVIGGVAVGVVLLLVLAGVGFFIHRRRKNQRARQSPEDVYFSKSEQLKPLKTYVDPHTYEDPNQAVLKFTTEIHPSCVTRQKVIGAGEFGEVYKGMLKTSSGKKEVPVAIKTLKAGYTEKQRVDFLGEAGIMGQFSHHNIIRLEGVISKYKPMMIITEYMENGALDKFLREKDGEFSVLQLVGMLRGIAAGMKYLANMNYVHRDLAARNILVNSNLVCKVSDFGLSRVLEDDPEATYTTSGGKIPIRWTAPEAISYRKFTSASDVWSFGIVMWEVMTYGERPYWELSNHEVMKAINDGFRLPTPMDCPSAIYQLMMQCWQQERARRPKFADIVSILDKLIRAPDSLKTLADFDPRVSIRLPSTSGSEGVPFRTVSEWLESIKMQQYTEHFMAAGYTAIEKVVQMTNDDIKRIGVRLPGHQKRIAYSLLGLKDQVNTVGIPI
EphA2 (Mus musculus, UniProt Q03145), sequence (Q03145 26-538): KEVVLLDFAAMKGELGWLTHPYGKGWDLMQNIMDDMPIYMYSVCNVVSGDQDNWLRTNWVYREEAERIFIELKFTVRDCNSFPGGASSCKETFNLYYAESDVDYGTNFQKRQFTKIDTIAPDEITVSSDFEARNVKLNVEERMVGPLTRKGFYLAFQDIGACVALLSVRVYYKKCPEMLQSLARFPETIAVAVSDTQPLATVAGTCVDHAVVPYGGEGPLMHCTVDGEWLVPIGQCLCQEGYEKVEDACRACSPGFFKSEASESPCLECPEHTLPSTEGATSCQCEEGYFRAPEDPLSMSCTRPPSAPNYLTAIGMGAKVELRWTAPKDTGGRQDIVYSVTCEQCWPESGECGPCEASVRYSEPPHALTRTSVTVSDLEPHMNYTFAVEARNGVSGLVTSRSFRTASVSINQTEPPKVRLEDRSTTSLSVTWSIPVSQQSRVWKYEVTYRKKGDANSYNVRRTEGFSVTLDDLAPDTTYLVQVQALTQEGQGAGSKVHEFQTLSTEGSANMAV

On to `O=C(Oc1cc(O)cc2c1C[C@@H](OC(=O)c1cc(O)c(O)c(O)c1)[C@@H](c1cc(O)c(O)c(O)c1)O2)c1cc(O)c(O)c(O)c1` [epigallocatechin-3,5-digallate], for which the “reversibility of inhibition of EphA4-ephrin-A5 binding” value in [1] (compound washed out before adding ephrin-A5 AP) is recorded as “reversible”. Also, the IC50 in test [1] (read-out: IC50, inhibition of EphA4-ephrin-A5 binding (text)) is 8 µM; in test [1] (read-out: IC50, inhibition of EphA4-ephrin-A5 binding (text), listed as Epigallocatechin-3,5-digallate) it was less than 10 µM; in test [1] (read-out: IC50 ± SE EphA4 ephrin-A5), 7.4 ± 1.8 µM; in test [2], 40 ± 3.8 µM; in [3] it was less than 10 µM; in test [4], less than 10 µM. In addition, in [7], the IC50 is 90 µM and ~90 µM. In addition, the “mode of inhibition of ephrin-A5 binding to EphA4” value in test [1] (similar Bmax, increasing KD) is “competitive inhibitors”. In [5], the “inhibition of EphB1-ephrin interaction” value is reported as “no inhibition”. The “effect of other EphA4 mutations, such as D123A, on inhibitory activity” value in test [6] was “did not detectably affect”. Moreover, the “inhibition of EphB2 phosphorylation” value in [8] is given as “at higher concentrations”. The “EphB4 phosphorylation in HUVECs” value in test [9] is listed as “strongly inhibits”. Besides, the figures for the capillary-like tube formation result in test [10] (20 μM to 200 μM) and in [10] (at 50 μM) were “dose-dependent inhibitory effect” and “inhibit”, respectively.
